Measured values reported in ChEMBL document CHEMBL1124233, “Clofazimine analogues active against a clofazimine-resistant organism” (J Med Chem, 1988).

Key:
Format in all cases: functional, organism-based
[1] = system: Mycolicibacterium smegmatis; assay: 100% inhibition of growth of rifampicin resistant Mycobacterium smegmatis 607 strain in vitro
Outline: (§1)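 M. smegmatis ATCC607-derived strains (one of three used, including a dapsone-sensitive one) were grown in modified Kirchner's medium with 0.5% Tween 80, inoculated with 10^5 viable cells. Drugs were added in DMSO (2% final). Roller tubes were incubated at 37 °C for 72 h. Growth was read as spectrophotometric transmission.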

[2] = system: Mycolicibacterium smegmatis; assay: 100% inhibition of growth of clofazimine resistant Mycobacterium smegmatis 607 strain in vitro
Outline: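 Strain: 20× step-up clofazimine-resistant mutant of M. smegmatis ATCC607. 10^5 viable cells inoculated into modified Kirchner's medium with 0.5% Tween 80. Drugs were added in DMSO (2% final in all tubes). Roller tubes were incubated at 37 °C for 72 h. Growth was read as optical transmission in a spectrophotometer.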

[3] = system: Mycolicibacterium smegmatis; assay: Concentration for 100% inhibition of growth of dapsone sensitive Mycobacterium smegmatis 607 strain in vitro; outline: as §1

SMILES	Concentration [1] [µg/mL]	Concentration [2] [µg/mL]	Concentration [3] [µg/mL]
CC/N=c1\cc2n(-c3ccc(Cl)cc3)c3ccccc3nc-2cc1Nc1ccc(Cl)cc1	2	100	2
CCN(CC)CCCC(C)/N=c1\cc2n(-c3ccc(Cl)cc3)c3ccccc3nc-2cc1Nc1ccc(Cl)cc1 (stereo not drawn)	0.2	2	0.2
CNCCC/N=c1\cc2n(-c3ccc(Cl)cc3)c3ccccc3nc-2cc1Nc1ccc(Cl)cc1	0.3	0.6	0.2
Clc1ccc(Nc2cc3nc4ccccc4n(-c4ccc(Cl)cc4)c-3c/c2=N\C2CCCCCC2)cc1	3	50	2
c1ccc(Nc2cc3nc4ccccc4n(-c4ccccc4)c-3c/c2=N\CCN2CCCC2)cc1	0.4	2	0.4
CN1CCN(CCC/N=c2\cc3n(-c4ccccc4)c4ccccc4nc-3cc2Nc2ccccc2)CC1	0.5	1	0.5
CC(C)CC/N=c1\cc2n(-c3ccc(Cl)cc3)c3ccccc3nc-2cc1Nc1ccc(Cl)cc1	3	80	2
CC(C)/N=c1\cc2n(-c3ccc(Cl)cc3)c3ccccc3nc-2cc1Nc1ccc(Cl)cc1	0.5	30	1.5
CC(C)C/N=c1\cc2n(-c3ccc(Cl)cc3)c3ccccc3nc-2cc1Nc1ccc(Cl)cc1	4	100	4
CCC/N=c1\cc2n(-c3ccc(Cl)cc3)c3ccccc3nc-2cc1Nc1ccc(Cl)cc1	3	100	3
C/N=c1\cc2n(-c3ccc(Cl)cc3)c3ccccc3nc-2cc1Nc1ccc(Cl)cc1	2	100	2
Clc1ccc2c(c1)nc1cc(Nc3ccccc3)/c(=N/CC3CCNCC3)cc-1n2-c1ccccc1	0.4	1	0.2
Clc1ccc(Nc2cc3nc4ccccc4n(-c4ccc(Cl)cc4)c-3c/c2=N\CCN2CCNCC2)cc1	0.2	0.8	0.2
Clc1ccc(Nc2cc3nc4ccccc4n(-c4ccc(Cl)cc4)c-3c/c2=N\CC2CCNCC2)cc1	0.2	0.6	0.2
CCCCN(CCCC)CCC/N=c1\cc2n(-c3ccc(Cl)cc3)c3ccccc3nc-2cc1Nc1ccc(Cl)cc1	0.8	12	0.4
CCN(CC)CC/N=c1\cc2n(-c3ccc(C)cc3)c3ccccc3nc-2cc1Nc1ccc(C)cc1	0.5	3	0.5
OCCCN1CCN(CCC/N=c2\cc3n(-c4ccc(Cl)cc4)c4ccccc4nc-3cc2Nc2ccc(Cl)cc2)CC1	0.5	2	0.6
CC1CCC(/N=c2\cc3n(-c4ccc(Cl)cc4)c4ccccc4nc-3cc2Nc2ccc(Cl)cc2)CC1 (stereo not drawn)	7.5	25	7.5
Clc1ccc2c(c1)nc1cc(Nc3ccccc3)/c(=N/C3CCCCC3)cc-1n2-c1ccccc1	0.6	20	3

SMILES	Concentration [1] [µg/mL]	Concentration [2] [µg/mL]	Concentration [3] [µg/mL]
CC(C)NCCC/N=c1\cc2n(-c3ccc(Cl)cc3)c3ccccc3nc-2cc1Nc1ccc(Cl)cc1	0.2	2	0.3
Clc1ccc(Nc2cc3nc4ccccc4n(-c4ccc(Cl)cc4)c-3c/c2=N\CC2CCCCC2)cc1	3	100	3
Cc1ccc(Nc2cc3nc4ccccc4n(-c4ccc(C)cc4)c-3c/c2=N\CCCNC2CCCCC2)cc1	0.2	0.5	0.2
CCN1CCCC(/N=c2\cc3n(-c4ccccc4)c4ccccc4nc-3cc2Nc2ccccc2)C1 (stereo not drawn)	0.6	6	0.4
Clc1ccc(Nc2cc3nc4ccccc4n(-c4ccc(Cl)cc4)c-3c/c2=N\CCN2CCCC2)cc1	0.5	10	0.5
CC(C/N=c1\cc2n(-c3ccccc3)c3ccccc3nc-2cc1Nc1ccccc1)N(C)C (stereo not drawn)	1	4	0.8
c1ccc(Nc2cc3nc4ccccc4n(-c4ccccc4)c-3c/c2=N\C2CCCCCC2)cc1	2	20	2
CCOc1ccc(Nc2cc3nc4ccccc4n(-c4ccc(OCC)cc4)c-3c/c2=N\CC(C)C)cc1	4	100	4
CCCC/N=c1\cc2n(-c3ccccc3)c3ccc(Cl)cc3nc-2cc1Nc1ccccc1	3	100	2
CC1CCCCN1CCC/N=c1\cc2n(-c3ccc(Cl)cc3)c3ccccc3nc-2cc1Nc1ccc(Cl)cc1 (stereo not drawn)	0.2	2	0.2
CCCNCCC/N=c1\cc2n(-c3ccc(Cl)cc3)c3ccccc3nc-2cc1Nc1ccc(Cl)cc1	0.2	2	0.2
c1ccc(Nc2cc3nc4ccccc4n(-c4ccccc4)c-3c/c2=N\C2CCCCC2)cc1	2	10	3
Clc1ccc(Nc2cc3nc4ccccc4n(-c4ccc(Cl)cc4)c-3c/c2=N\CCCN2CCCCC2)cc1	0.3	2	0.2
c1ccc(Nc2cc3nc4ccccc4n(-c4ccccc4)c-3c/c2=N\CCCNC2CCCCC2)cc1	0.2	0.6	0.2
Cc1ccc(Nc2cc3nc4ccccc4n(-c4ccc(C)cc4)c-3c/c2=N\CC(C)C)cc1	3	100	2
CC1CCCCN1CCC/N=c1\cc2n(-c3ccccc3)c3ccccc3nc-2cc1Nc1ccccc1 (stereo not drawn)	0.3	2	0.3
COC(C/N=c1\cc2n(-c3ccccc3)c3ccccc3nc-2cc1Nc1ccccc1)OC	4	100	4
CCN(CC)CCC/N=c1\cc2n(-c3ccc(Cl)cc3)c3ccccc3nc-2cc1Nc1ccc(Cl)cc1	0.2	1	0.2
CCN(CC)CCCC(C)/N=c1\cc2n(-c3ccccc3)c3ccccc3nc-2cc1Nc1ccccc1 (stereo not drawn)	0.4	2	0.3

SMILES	Concentration [1] [µg/mL]	Concentration [2] [µg/mL]	Concentration [3] [µg/mL]
CCC(CO)/N=c1\cc2n(-c3ccc(Cl)cc3)c3ccccc3nc-2cc1Nc1ccc(Cl)cc1 (stereo not drawn)	10	100	2
NCCC/N=c1\cc2n(-c3ccc(Cl)cc3)c3ccccc3nc-2cc1Nc1ccc(Cl)cc1	0.4	1	0.3
Clc1ccc(Nc2cc3nc4ccccc4n(-c4ccc(Cl)cc4)c-3c/c2=N\CCCNC2CCCCC2)cc1	0.2	1	0.2
OCC/N=c1\cc2n(-c3ccc(Cl)cc3)c3ccccc3nc-2cc1Nc1ccc(Cl)cc1	2	20	2
Clc1ccc(Nc2cc3nc4ccccc4n(-c4ccc(Cl)cc4)c-3c/c2=N\CCCN2CCCC2)cc1	0.3	0.8	0.3
CCC(CO)/N=c1\cc2n(-c3ccccc3)c3ccccc3nc-2cc1Nc1ccccc1 (stereo not drawn)	30	100	2
Clc1ccc(Nc2cc3nc4ccccc4n(-c4ccc(Cl)cc4)c-3c/c2=N\CCN2CCCCC2)cc1	0.5	10	0.4
OC1CCC(/N=c2\cc3n(-c4ccc(Cl)cc4)c4ccccc4nc-3cc2Nc2ccc(Cl)cc2)CC1 (stereo not drawn)	4	30	2
c1ccc(Nc2cc3nc4ccccc4n(-c4ccccc4)c-3c/c2=N\C2CCCC2)cc1	3	100	3
N=c1cc2n(-c3ccccc3)c3ccccc3nc-2cc1Nc1ccccc1	8	12	3
CC(C)CC/N=c1\cc2n(-c3ccccc3)c3ccccc3nc-2cc1Nc1ccccc1	2	20	2
Clc1ccc(Nc2cc3nc4ccccc4n(-c4ccc(Cl)cc4)c-3c/c2=N\C2CCCCC2)cc1	1	20	2
Clc1ccc(Nc2cc3nc4ccccc4n(-c4ccc(Cl)cc4)c-3c/c2=N\CCCN2CCOCC2)cc1	0.4	12	0.5
CC(C)C/N=c1\cc2n(-c3ccccc3)c3ccccc3nc-2cc1Nc1ccccc1	3	20	2
CC(C)C/N=c1\cc2n(-c3ccccc3)c3ccc(Cl)cc3nc-2cc1Nc1ccccc1	3	100	2
CC(C)CC/N=c1\cc2n(-c3ccccc3)c3ccc(Cl)cc3nc-2cc1Nc1ccccc1	3	100	3
CCC/N=c1\cc2n(-c3ccccc3)c3ccccc3nc-2cc1Nc1ccccc1	3	20	2
CC(CN(C)C)/N=c1\cc2n(-c3ccc(Cl)cc3)c3ccccc3nc-2cc1Nc1ccc(Cl)cc1 (stereo not drawn)	1.2	16	0.8
